Calls of active or inactive are those of the source. The calls are words filed in the database; no cut-off is given here.
Assays:
[1] = tested on: Trypanosoma cruzi; assay: Antitrypanosomal activity against Trypanosoma cruzi clone Cl-Brener infected in african green monkey Vero cells assessed as growth inhibition after 3 days by luciferase reporter gene assay; assay type: functional, organism-based; settings: 72 h
Outline: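 Vero cells seeded at 1.5×10^4 ml⁻¹, allowed to adhere 6 h, then infected overnight with 10,000 luciferase-expressing Cl-Brener trypomastigotes per well. After two washes to remove free parasites, drug-containing medium was added for 3 days at 37°C, 5% CO2. Cells were lysed and luciferase light output read; IC50 calculated.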

[2] = tested on: Trypanosoma brucei; assay: Antitrypanosomal activity against Trypanosoma brucei BSF overexpressing NTR gene assessed as growth inhibition after 3 days by Alamar blue assay; assay type: functional, organism-based; settings: 72 h
Outline: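 Bloodstream-form 2T1 parasites overexpressing TbNTR, kept in hygromycin, seeded at 1×10^3 ml⁻¹ in modified Iscove's medium with graded compound. Tetracycline 1 μg ml⁻¹ added for induction where appropriate. 3 days at 37°C, 5% CO2, then Alamar Blue for 16 h; fluorescence at ex 530/em 585 nm. IC50 calculated; means of 4 experiments ± SD.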

[3] = tested on: Trypanosoma brucei; assay: Activity of Trypanosoma brucei NTR expressed in Escherichia coli assessed as enzyme-mediated compound reduction by reverse phase HPLC
Outline: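 Recombinant His-tagged TbNTR purified from E. coli (Ni-NTA). Substrate 100 μM with 200 μM NADH, 3 mM glucose, 1 U glucose dehydrogenase in 50 mM NaH2PO4 pH 7.5 at 37°C; started with 50 μg enzyme. Aliquots at 20–600 s quenched in ice-cold methanol. Substrate loss followed by reversed-phase HPLC (4–56% acetonitrile, 254/340/450 nm), quantified against a nifurtimox standard.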

[4] = tested on: Vero; assay: Cytotoxicity against african green monkey Vero cells after 6 days by Alamar blue assay; assay type: cell-based; settings: Chlorocebus sabaeus, 144 h
Outline: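 Vero cells seeded at 1×10^4 ml⁻¹ in RPMI 1640 with 10% FCS containing graded compound (up to 250 μM). 6 days at 37°C, 5% CO2, then Alamar Blue for 8 h; fluorescence read and IC50 derived.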

[5] = tested on: V79; assay: Cytotoxicity against chinese hamster V79 cells after 6 days by Alamar blue assay; assay type: cell-based; settings: Cricetulus griseus, V79, 144 h

| Compound | IC50 [1] [µM] | IC50 [2] [µM] | Activity [3] | IC50 [4] [µM] | IC50 [5] [µM] |
| --- | --- | --- | --- | --- | --- |
| CS(=O)(=O)c1cc([N+](=O)[O-])c(N2CC2)cc1C(N)=O | > 10 | > 10 |  |  |  |
| O=C(NCCN1CCOCC1)c1cc([N+](=O)[O-])cc([N+](=O)[O-])c1N1CC1 | > 10 | > 10 |  |  |  |
| NC(=O)c1cc(N2CC2)c([N+](=O)[O-])cc1[N+](=O)[O-] [TRETAZICAR] | 0.57 |  | Active | > 250 | 543 |
| COC(=O)CCNC(=O)c1cc(N2CC2)c([N+](=O)[O-])cc1[N+](=O)[O-] | 0.69 | 1.45 | Active | > 250 | 634 |
| O=C(NCCN1CCOCC1)c1cc(N2CC2)c([N+](=O)[O-])cc1[N+](=O)[O-] | 1.59 | 0.89 | Active | > 250 | 624 |
| NC(=O)c1cc([N+](=O)[O-])cc([N+](=O)[O-])c1N1CC1 | > 10 | > 10 |  |  |  |
| CC1CS(=O)(=O)CCN1/N=C/c1ccc([N+](=O)[O-])o1 (centres undefined) [NIFURTIMOX] | 0.24 |  |  | 64.1 | 35 |
| CS(=O)(=O)c1cc([N+](=O)[O-])c(N2CC2)cc1NCC(O)CO (centres undefined) | > 10 | > 10 |  |  |  |
| O=[N+]([O-])c1cc(NCC(O)CO)c(N2CC2)c([N+](=O)[O-])c1 (centres undefined) | > 10 | > 6.4 |  |  |  |
| NC(=O)c1ccc([N+](=O)[O-])c(N2CC2)c1 | > 10 | > 10 |  |  |  |
